In ChEMBL document CHEMBL1255431, “Inhibitors of Leishmania GDP-mannose pyrophosphorylase identified by high-throughput screening of small-molecule chemical library” (Antimicrob Agents Chemother, 2010):
Activity calls are given as the source filed them. The rule behind the calls is not given here.

Tests used:
[1] = Inhibition of Leishmania major recombinant GDP-mannose pyrophosphorylase expressed in Escherichia coli […] by fluorescence assay
Method in brief: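 Recombinant His6-tagged L. major GDP-MP, expressed in E. coli BL21(DE3)pLysS and purified on Talon resin. Buffer: 25 mM Tris-HCl pH 7.5, 4 mM MgCl2, 150 mM NaCl, 0.02% Tween 20, 0.4 mg/ml OVA. Final 5 μM M-1-P and 1.3 μM GTP, with inorganic pyrophosphatase coupling. Pi detected by MDCC phosphate sensor, Ex430/Em480, read each minute for 10 min.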

Leishmania major [2] = assay: Antileishmanial activity Leishmania major V121 amastigotes; type: functional, organism-based
Method in brief: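 Ex vivo amastigotes purified from lesions of L. major-infected CBA nu/nu mice, resuspended in M199. Exposed 24 h to 2-fold dilutions from 100 μM to 49 nM. 10^6 parasites per well, in duplicate. Viability by CellTiter blue, read at 550 nm with 630 nm reference. IC50 against nontreated controls.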

[3] = Cytotoxicity against HFF by Cell titer blue assay; type: cell-based; conditions: human, HFF cells
Method in brief: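 Primary human foreskin fibroblasts grown in DMEM with 10% HI-FBS, 37°C, 5% CO2. Compound toxicity measured by CellTiter blue viability, concentrations up to 100 μM.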

Leishmania major [4] = assay: Antileishmanial activity Leishmania major V121 promastigotes infected in mouse bone marrow-derived macrophage assessed as mild inhibition of cell invasion at 30 uM after 48 hrs by microscopy; type: functional, organism-based
[5] = Cytotoxicity against mouse bone marrow-derived macrophages at 30 uM after 48 hrs by Cell titer blue assay; type: cell-based; conditions: macrophage
Leishmania major [6] = assay: Antileishmanial activity Leishmania major V121 amastigotes infected in mouse bone marrow-derived macrophage assessed as complete inhibition of cell invasion at 30 uM after 48 hrs by microscopy; type: functional, organism-based
Leishmania major [7] = assay: Antileishmanial activity Leishmania major V121 amastigotes infected in mouse bone marrow-derived macrophage assessed as inhibition of parasite proliferation after 48 hrs by Giemsa staining; type: functional, organism-based
Method in brief: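 Intracellular proliferation format in mouse bone marrow-derived macrophages, with amastigotes used for infection. Infected cells on duplicate coverslips exposed to compound for 48 h, then washed, methanol-fixed and Giemsa-stained. Percentage of infected cells counted microscopically.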

Leishmania major [8] = assay: Antileishmanial activity Leishmania major V121 promastigotes infected in mouse bone marrow-derived macrophage assessed as inhibition of cell invasion after 48 hrs by microscopy; type: functional, organism-based
Leishmania major [9] = assay: Antileishmanial activity Leishmania major V121 amastigotes infected in mouse bone marrow-derived macrophage assessed as inhibition of cell invasion after 48 hrs by microscopy; type: functional, organism-based
Leishmania major [10] = assay: Antileishmanial activity Leishmania major V121 amastigotes isolated from infected […] CBA nu/nu at 10 to 30 uM after 48 hrs by microscopy; type: functional, organism-based
Leishmania major [11] = assay: Antileishmanial activity Leishmania major V121 promastigotes infected in mouse bone marrow-derived macrophage assessed as inhibition of cell invasion at 10 uM after 48 hrs by microscopy; type: functional, organism-based
Leishmania major [12] = assay: Antileishmanial activity Leishmania major V121 promastigotes infected in mouse bone marrow-derived macrophage assessed as complete inhibition of cell invasion at 30 uM after 48 hrs by microscopy; type: functional, organism-based
Leishmania major [13] = assay: Antileishmanial activity Leishmania major V121 amastigotes infected in mouse bone marrow-derived macrophage assessed as mild inhibition of cell invasion at 30 uM after 48 hrs by microscopy; type: functional, organism-based
Leishmania major [14] = assay: Antileishmanial activity Leishmania major V121 amastigotes isolated from infected […] CBA nu/nu at 10 to 40 uM after 48 hrs by microscopy; type: functional, organism-based
Leishmania major [15] = assay: Antileishmanial activity Leishmania major V121 amastigotes isolated from infected […] CBA nu/nu after 48 hrs by microscopy; type: functional, organism-based

SMILES	IC50 [1]	IC50 (Leishmania major [2])	CC50 [3]	inhibition (Leishmania major [4])	IC50 (Leishmania major [7])	also measured
CCn1nc(C)cc1-c1nnc2sc(-c3ccc(C)cc3)nn12	1.37 µM	88.9 µM	> 100 µM	Active	–	Activity [5]: Toxic
COC(=O)c1c(O)c(C#N)c2n(c1=O)CCc1cc(OC)c(OC)cc1-2	2.44 µM	52.6 µM	> 100 µM	Active	> 30 µM	inhibition (Leishmania major [6]): Active
CCOC(=O)C/C(=N/O)c1nnn[nH]1	7.28 µM	> 100 µM	–	Active	–	–
CCCc1cc(-c2nn3c(-c4ccccc4)nnc3s2)n(CC)n1	1.26 µM	> 100 µM	–	Active	–	–
COc1ccc(-c2csc3c2C2=NCCN2C=N3)cc1OC	7.54 µM	> 100 µM	–	Active	–	–
Cc1ccc(/C=C2/C(=O)NN(c3ccc(F)cc3)C2=O)o1	10.7 µM	90.7 µM	> 100 µM	Active	> 30 µM	–
Cc1ccc2[nH]c(CCC3CCCCC3)nc2c1	1.56 µM	23.7 µM	> 100 µM	Active	–	Activity [5]: Toxic
COc1ccc2c(=O)c(C(=O)O)csc2c1	8.25 µM	> 100 µM	–	Active	–	–
Cc1cc(C)nc(SCc2nn3c(-c4ccccc4)nnc3s2)n1	3.95 µM	> 100 µM	–	Active	–	–
CCn1nc(C)cc1-c1nnc2sc(Cc3c(F)cccc3Cl)nn12	1.05 µM	> 100 µM	–	Active	–	–
Clc1ccc2c(N3CCN(Cc4ccccc4)CC3)ccnc2c1	–	62.2 µM	–	Active	> 30 µM	inhibition (Leishmania major [8]): Dose-dependent effect; inhibition (Leishmania major [9]): Dose-dependent effect; Activity (Leishmania major [10]): Active
Clc1ccc2c(N3CCN(Cc4ccc(-c5ccccc5)cc4)CC3)ccnc2c1	–	32.6 µM	> 100 µM	Active	11.7 µM	IC50 (Leishmania major [8]; V121, 48 h): 17.6 µM
Fc1cccc(Cl)c1Cc1nn2c(-c3ccccc3)nnc2s1	2.98 µM	> 100 µM	–	Active	–	–
Cc1ccc(C(=O)N2CCN(c3ccnc4cc(Cl)ccc34)CC2)cc1	–	70.6 µM	–	Active	> 30 µM	inhibition (Leishmania major [8]): Dose-dependent effect; inhibition (Leishmania major [9]): Dose-dependent effect; Activity (Leishmania major [10]): Active; inhibition (Leishmania major [11]): inactive
CN1CCN(c2ccnc3cc(Cl)ccc23)CC1	–	> 100 µM	–	Active	–	–
CN(C)Cc1c(O)ccc2c(=O)c(-c3cnn(-c4ccccc4)c3)coc12	4.12 µM	73.4 µM	> 100 µM	Active	> 30 µM	–
c1ccc2c(-c3cnc4n3CCS4)c[nH]c2c1	0.49 µM	78 µM	> 100 µM	Active	> 30 µM	inhibition (Leishmania major [6]): Active
COc1ccc(-c2nnc3sc(-c4ccc(F)cc4)nn23)cc1	4.45 µM	> 100 µM	–	Active	–	–
Cc1ccccc1Cc1nnc2sc(-c3ccc(Cl)cc3)nn12	1.09 µM	> 100 µM	–	Active	–	–
Cc1ccc(N2NC(=O)/C(=C/c3cc4c(cc3Cl)OCO4)C2=O)cc1C	5.75 µM	25.1 µM	> 100 µM	Active	> 30 µM	–
Clc1ccc(C2=NN3C(c4ccccc4)=NNC3S2)c(Cl)c1 (stereo not given)	2.93 µM	> 100 µM	–	Active	–	–
Cc1ccc2c(n1)[nH]c1ccccc12	5.53 µM	96.8 µM	> 100 µM	Active	> 30 µM	–
CCc1nnc(N2C(=O)C3C4C=CC(C4)C3C2=O)s1 (stereo not given)	3.53 µM	> 100 µM	–	Active	–	–
CC(C)(C)c1ccc(CN2CCN(c3ccnc4cc(Cl)ccc34)CC2)cc1	0.58 µM	62.3 µM	> 100 µM	–	21.9 µM	inhibition (Leishmania major [12]): Active; inhibition (Leishmania major [13]): Active; inhibition (Leishmania major [8]): Dose-dependent effect; inhibition (Leishmania major [9]): Dose-dependent effect; Activity (Leishmania major [14]): Active; Activity (Leishmania major [15]): Active; inhibition (Leishmania major [7]): Dose-dependent effect
C[C@@H]1[C@H](O)[C@@H](C)/C=C/C=C/C=C/C=C/C=C/C=C/C=C/[C@H](O[C@@H]2O[C@H](C)[C@@H](O)[C@H](N)[C@@H]2O)C[C@@H]2O[C@](O)(C[C@@H](O)C[C@@H](O)[C@H](O)CC[C@@H](O)C[C@@H](O)CC(=O)O[C@H]1C)C[C@H](O)[C@H]2C(=O)O [AMPHOTERICIN B]	–	1.6 µM	–	–	0.5 µM	–
COc1ccc(CCC2=Nc3ccccc3S(=O)(=O)N2)cc1	5.31 µM	–	–	Active	–	–
